The source of these data is ChEMBL document CHEMBL2321707, “Synthesis, SAR study, and biological evaluation of a series of piperazine ureas as fatty acid amide hydrolase (FAAH) inhibitors” (Bioorg Med Chem, 2013).

The first data set is described as follows: Drug level in rat brain at 0.1 mg, iv at 1 hr. Format: ADME, organism-based. Conditions: read-out: Drug uptake. In outline:
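Rats given 0.1 mg/kg i.v.; brain homogenized 1 h after dosing and compound concentration measured in tissue.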
For the compound `Cc1noc(NC(=O)N2CCN(c3nc(-c4ccccc4F)cs3)CC2)c1C`, the concentration at 1 h was found to be 103 ng/g.

For `Cc1noc(NC(=O)N2CCN(c3nc(-c4ccccc4)ns3)CC2)c1C`, the concentration at 1 h is 25 ng/g.

Regarding `Cc1noc(NC(=O)N2CCN(c3nc(-c4cccc(F)c4)ns3)CC2)c1C`, the concentration at 1 h was 12 ng/g.

As for `Cc1noc(NC(=O)N2CCN(c3nc(-c4ccc(F)cc4)ns3)CC2)c1C`, the concentration at 1 h is 17 ng/g.

As to `Cc1noc(NC(=O)N2CCN(c3nc(-c4ccccc4)cs3)CC2)c1C`, the concentration at 1 h was 23 ng/g.

Turning to `Cc1noc(NC(=O)N2CCN(c3nc(-c4ccc(F)cc4F)cs3)CC2)c1C`, the concentration at 1 h was found to be 82 ng/g.

For `Cc1noc(NC(=O)N2CCN(c3nc(-c4cccc(F)c4)cs3)CC2)c1C`, the concentration at 1 h is 101 ng/g.

Consider `Cc1noc(NC(=O)N2CCN(c3nc(-c4ccccc4F)ns3)CC2)c1C`, for which the concentration at 1 h stood at 4.6 ng/g.

For the compound `Cc1noc(NC(=O)N2CCN(c3nc(-c4ccc(F)cc4)cs3)CC2)c1C`, the concentration at 1 h is 132 ng/g.

The next data set in a line: Bioavailability in rat. Format: ADME, organism-based. The note with it: in vivo. In outline:
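Rat cassette dosing, 1 mg/kg po.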
On to `O=C(Nc1noc2ccccc12)N1CCN(c2nc(-c3ccccc3)ns2)CC1`, for which the bioavailability (commonly dose-corrected exposure relative to a reference, in per cent) is 5%.
